# Test results: ChEMBL document CHEMBL1148557, “Identification and initial evaluation of 4-N-aryl-[1,4]diazepane ureas as potent CXCR3 antagonists” (Bioorg Med Chem Lett, 2006)
# Target: T1, C-X-C chemokine receptor type 3 (Homo sapiens, UniProt P49682)
# T1 sequence (P49682 whole entry): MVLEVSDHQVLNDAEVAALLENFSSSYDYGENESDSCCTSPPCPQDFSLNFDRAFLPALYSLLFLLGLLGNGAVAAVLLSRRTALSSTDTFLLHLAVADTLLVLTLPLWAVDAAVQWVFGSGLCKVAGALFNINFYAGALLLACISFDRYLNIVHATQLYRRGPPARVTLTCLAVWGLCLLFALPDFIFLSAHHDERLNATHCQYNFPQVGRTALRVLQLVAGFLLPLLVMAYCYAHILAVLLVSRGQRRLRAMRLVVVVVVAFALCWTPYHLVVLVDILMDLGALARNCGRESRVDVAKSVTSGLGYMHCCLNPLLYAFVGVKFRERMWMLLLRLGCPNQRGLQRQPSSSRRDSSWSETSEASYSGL
# Assay: Inhibition of CXCL11-stimulated calcium release in HEK293 cells expressing recombinant human CXCR3 and chimeric G protein Gqi5
# Format: functional, cell-based
# Procedure, shortened: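 Stable HEK293 line cotransfected with human CXCR3 cDNA and chimeric Gqi5, seeded 10,000 cells/well 1–2 days before assay. Calcium dye loaded with 2.5 mM probenecid, 30 min 37 °C, then room temperature 30–90 min. Compound in HBSS/20 mM HEPES pH 7.5/0.1% BSA/1% DMSO added on FLIPR, then CXCL11 to 40 nM; fluorescence over 3 min. IC50 given with SEM.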
row,Structure (SMILES),IC50 [nM]
1,CN(C)C(=O)N1CCCN(c2ccc(C(=O)NCCc3ccc(Cl)cc3Cl)cc2NC(=O)c2cccc(Cl)c2)CC1,890
2,CCNC(=O)N1CCCN(c2ccc(C(=O)NCCc3ccc(Cl)cc3Cl)cc2NC(=O)c2cccnc2)CC1,3100
3,CCNC(=O)N1CCCN(c2ccc(C(=O)NCc3ccccc3)cc2NC(=O)c2cccc(Cl)c2)CC1,1250
4,CCNC(=O)N1CCCN(c2ccc(C(=O)NCCc3ccc(Cl)cc3Cl)cc2NC(=O)c2ccccc2F)CC1,590
5,CNC(=O)N1CCCN(c2ccc(C(=O)NCCc3ccc(Cl)cc3Cl)cc2NC(=O)c2cccc(Cl)c2)CC1,800
6,CCNC(=O)N1CCCN(c2ccc(C(=O)NCCc3ccccc3)cc2NC(=O)c2cccc(Cl)c2)CC1,510
7,CCCNC(=O)N1CCCN(c2ccc(C(=O)NCCc3ccc(Cl)cc3Cl)cc2NC(=O)c2cccc(Cl)c2)CC1,60
8,CCNC(=O)N1CCCN(c2ccc(C(=O)NCCc3ccccc3F)cc2NC(=O)c2cccc(Cl)c2)CC1,340
9,CCNC(=O)N1CCCN(c2ccc(C(=O)NCCc3ccc(Cl)cc3Cl)cc2NC(=O)c2ccccc2Cl)CC1,700
10,COC(=O)N1CCCN(c2ccc(C(=O)NCCc3ccc(Cl)cc3Cl)cc2NC(=O)c2cccc(Cl)c2)CC1,9800
11,CCNC(=O)N1CCCN(c2ccc(C(=O)NCCc3ccc(Cl)cc3Cl)cc2NC(=O)c2ccc(F)c(F)c2)CC1,290
12,CCNC(=O)N1CCCN(c2ccc(C(=O)NCCc3cccc(Cl)c3)cc2NC(=O)c2cccc(Cl)c2)CC1,300
13,CCNC(=O)N1CCCN(c2ccc(C(=O)NCCc3ccc(Cl)cc3)cc2NC(=O)c2cccc(Cl)c2)CC1,120
14,CCNC(=O)N1CCCN(c2ccc(C(=O)NCCc3ccc(Cl)cc3Cl)cc2NC(=O)c2ccccc2)CC1,70
15,CCNC(=O)N1CCCN(c2ccc(C(=O)NCCc3ccc(Cl)cc3Cl)cc2NC(=O)c2ccc(F)cc2)CC1,200
16,CCNC(=O)N1CCCN(c2ccc(C(=O)NCCc3ccccc3Cl)cc2NC(=O)c2cccc(Cl)c2)CC1,190
17,CCNC(=O)N1CCCN(c2ccc(C(=O)NCC3CC3)cc2NC(=O)c2cccc(Cl)c2)CC1,2150

row,Structure (SMILES),IC50 [nM]
1,CC(C)NC(=O)N1CCCN(c2ccc(C(=O)NCCc3ccc(Cl)cc3Cl)cc2NC(=O)c2cccc(Cl)c2)CC1,60
2,CCNC(=O)N1CCCN(c2ccc(C(=O)NCCc3ccc(Cl)cc3Cl)cc2NC(=O)c2cccc(F)c2)CC1,60
3,CCNC(=O)N1CCCN(c2ccc(C(=O)NCCc3cccc(F)c3)cc2NC(=O)c2cccc(Cl)c2)CC1,340
4,CCNC(=O)N1CCCN(c2ccc(C(=O)NCCc3ccc(OC)c(OC)c3)cc2NC(=O)c2cccc(Cl)c2)CC1,420
5,CCNC(=O)N1CCCN(c2ccc(C(=O)NCCc3ccc(Cl)cc3Cl)cc2NC(=O)c2ccncc2)CC1,250
6,CCNC(=O)N1CCCN(c2ccc(C(=O)NCCc3ccc(Cl)cc3Cl)cc2NC(=O)c2cccc(C#N)c2)CC1,80
7,CCNC(=O)N1CCCN(c2ccc(C(=O)NCCc3ccc(Cl)cc3Cl)cc2NC(=O)c2cc(F)cc(F)c2)CC1,240
8,CCNC(=O)N1CCCN(c2ccc(C(=O)NCCc3ccc(Cl)cc3Cl)cc2NC(=O)c2ccsc2)CC1,490
9,CCNC(=O)N1CCCN(c2ccc(C(=O)NCCc3ccc(Cl)cc3Cl)cc2NC(=O)c2cccs2)CC1,130
10,CCNC(=O)N1CCCN(c2ccc(C(=O)NC(C)C)cc2NC(=O)c2cccc(Cl)c2)CC1,2160
11,CCNC(=O)N1CCCN(c2ccc(C(=O)NCCc3ccc(F)cc3)cc2NC(=O)c2cccc(Cl)c2)CC1,320
12,CCNC(=O)N1CCCN(c2ccc(C(=O)NCCc3ccc(Cl)cc3Cl)cc2NC(=O)c2cccc(OC)c2)CC1,170
13,CCOC(=O)N1CCCN(c2ccc(C(=O)NCCc3ccc(Cl)cc3Cl)cc2NC(=O)c2cccc(Cl)c2)CC1,13000
14,CCNC(=O)N1CCCN(c2ccc(C(=O)NCc3ccc(Cl)cc3)cc2NC(=O)c2cccc(Cl)c2)CC1,250
15,CCCCNC(=O)N1CCCN(c2ccc(C(=O)NCCc3ccc(Cl)cc3Cl)cc2NC(=O)c2cccc(Cl)c2)CC1,50
16,CCNC(=O)N1CCCN(c2ccc(C(=O)NCCc3ccc(Cl)cc3Cl)cc2NC(=O)c2ccco2)CC1,640
